Experimental data pooled from the literature.
Protocols differ between the studies behind these lines.
Organism: Enterobacter cloacae
Observed: microbial growth

| Compound | test | system | MIC |
| --- | --- | --- | --- |
| Cc1c(CN(C)C(=O)/C=C/c2cnc3c(c2)CC(CCN)C(=O)N3)oc2ccccc12.Cl (centres unmarked) | broth dilution | BAA2341 | 16 mg/L |
| CNC(=O)c1cc(Oc2ccc(NC(=O)Nc3ccc(Cl)c(C(F)(F)F)c3)cc2)ccn1 | – | DSM30054 | > 100 µM |
| C[C@@H](O)[C@H]1C(=O)N2C(C(=O)O)=C(S[C@@H]3CN[C@H](C(=O)N(C)C)C3)[C@H](C)[C@H]12 | – | – | 1.3 µM |
| CN(C)CCOc1c2c(c(O)c3cc(CN4CCC4)ccc13)C(=O)C1=C(O)[C@]3(O)C(=O)C(C(N)=O)=C(O)[C@@H](N(C)C)[C@@H]3C[C@@H]1C2 | broth dilution | ATCC13047 | > 32 mg/L |
| CC(C)CNc1nc(Cl)c2c(c1O)C(=O)C1=C(O)[C@]3(O)C(=O)C(C(N)=O)=C(O)[C@@H](N(C)C)[C@@H]3C[C@@H]1C2.Cl.Cl.Cl | broth dilution | ATCC13047 | > 32 mg/L |
| C/C(=C\c1ccc(C#N)cc1)C(=O)Nc1ccc(C(=O)N[C@@H](CC(N)=O)C(=O)Nc2ccc(C(=O)Nc3ccc(C(=O)Nc4ccc(C(=O)O)cc4)c(O)c3OC(C)C)cc2)cc1 | – | DSM30054 | > 64 mg/L |
| CN(C)[C@@H]1C(O)=C(C(N)=O)C(=O)[C@@]2(O)C(O)=C3C(=O)c4c(O)cnc(Cl)c4C[C@H]3C[C@@H]12.Cl | broth dilution | ATCC13047 | 8 mg/L |
| CN(C)[C@@H]1C(O)=C(C(N)=O)C(=O)[C@@]2(O)C(O)=C3C(=O)c4c(cc5ccc(CN6CC(F)(F)C6)cc5c4O)C[C@H]3C[C@@H]12 | broth dilution | ATCC13047 | 32 mg/L |
| O=C(Nc1ccc2c(c1)OC(F)(F)O2)Nc1ccc(Cl)c(C(F)(F)F)c1 | – | DSM30054 | > 100 µM |
| Cc1nc(Cl)c2c(c1O)C(=O)C1=C(O)[C@]3(O)C(=O)C(C(N)=O)=C(O)[C@@H](N(C)C)[C@@H]3C[C@@H]1C2.Cl | broth dilution | ATCC13047 | 32 mg/L |
| CO[C@@H](C(N)=O)[C@H](NC(=O)c1ccc(NC(=O)c2ccc(C#N)cc2)cc1)C(=O)Nc1ccc(C(=O)Nc2ccc(C(=O)Nc3ccc(C(=O)O)cc3)c(O)c2OC(C)C)cc1 | – | DSM30054 | > 64 mg/L |
